Source: ChEMBL document CHEMBL1128741, “Synthesis and biological evaluation of 5-fluoro-2'-deoxyuridine phosphoramidate analogs” (J Med Chem, 1995)

What was measured:
B16 = test: In vitro cytotoxicity (LC99) was measured against B16 Melanoma cells; assay type: cell-based; conditions: mouse
Procedure, shortened: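 B16 melanoma cells in exponential growth, (2–3) × 10⁶ in 10 mL serum-free MEM, exposed to drug for 2 h, then washed and resuspended in MEM + 10% FBS. Plated at 50–50 000 cells/plate, grown 8 d at 37 °C. Colonies stained with crystal violet and counted. LC99 (2-log drop in colony formation) taken from log-linear part of log surviving fraction vs concentration.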

L1210 [1] = test: In vitro growth inhibition of L1210 cells 24 hours after administration of compound; assay type: functional, cell-based; conditions: Mus musculus, L1210, 24 h
Procedure, shortened: (§1)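 Exponentially growing L1210 cells at (3–6) × 10⁴/mL in Fischer's medium with 10% horse serum, glutamine and antibiotic-antimycotic. Drug exposure lasted the stated time (2, 8, 24 or 48 h). Cells were then spun down and resuspended in drug-free medium. Coulter counts were taken 48 h after the start of treatment and expressed as percent of control. IC50 is given in μM.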

L1210 [2] = test: In vitro growth inhibition of L1210 cells 48 hours after administration of compound; assay type: functional, cell-based; conditions: Mus musculus, L1210, 48 h; procedure, shortened: as §1
L1210 [3] = test: In vitro growth inhibition of L1210 cells 2 hours after administration of compound; assay type: functional, cell-based; conditions: Mus musculus, L1210, 2 h; procedure, shortened: as §1
L1210 [4] = test: In vitro growth inhibition of L1210 cells 8 hours after administration of compound; assay type: functional, cell-based; conditions: Mus musculus, L1210, 8 h; procedure, shortened: as §1

| Structure (SMILES) | LC99 (B16) [µM] | IC50 (L1210 [1]) [nM] | IC50 (L1210 [2]) [nM] | IC50 (L1210 [3]) [nM] | IC50 (L1210 [4]) [nM] |
| --- | --- | --- | --- | --- | --- |
| CC1CC(C)(C)NC(CCOP(=O)(OC[C@H]2O[C@@H](n3cc(F)c(=O)[nH]c3=O)C[C@@H]2O)N2CCCCC2)O1 (stereo partly specified) | 650 | 24 | 8 | 750 | 260 |
| Cc1cn([C@H]2C[C@H](O)[C@@H](COP(=O)(OCCC3NC(C)(C)CC(C)O3)N(CCBr)CCBr)O2)c(=O)[nH]c1=O (stereo partly specified) | 120 | – | – | – | – |
| CC1CC(C)(C)NC(CCOP(=O)(OC[C@H]2O[C@@H](n3ccc(=O)[nH]c3=O)C[C@@H]2O)N(CCBr)CCBr)O1 (stereo partly specified) | 155 | – | – | – | – |
| CC1CC(C)(C)NC(CCOP(=O)(OC[C@H]2O[C@@H](n3cc(F)c(=O)[nH]c3=O)C[C@@H]2O)N(CCBr)CCBr)O1 (stereo partly specified) | 100 | – | – | – | – |
| CC1CC(C)(C)NC(CCOP(=O)(OC[C@H]2O[C@@H](n3cc(F)c(=O)[nH]c3=O)C[C@@H]2O)N(C)CCBr)O1 (stereo partly specified) | 101 | 18 | 2.5 | 120 | 50 |
| CC1CC(C)(C)NC(CCOP(=O)(OC[C@H]2O[C@@H](n3cc(F)c(=O)[nH]c3=O)C[C@@H]2O)N(C)CCCl)O1 (stereo partly specified) | 375 | 25 | 3.5 | 300 | 160 |
| Cc1cn([C@H]2C[C@H](O)[C@@H](COP(=O)(OCCC3NC(C)(C)CC(C)O3)N(C)CCBr)O2)c(=O)[nH]c1=O (stereo partly specified) | 165 | 7000 | 590 | 13000 | 10500 |
| CC1CC(C)(C)NC(CCOP(=O)(OC[C@H]2O[C@@H](n3cc(F)c(=O)[nH]c3=O)C[C@@H]2O)N2CCOCC2)O1 (stereo partly specified) | – | 900 | 150 | 15000 | 5000 |
| Cc1ccc(S(=O)(=O)OCCN(C)P(=O)(OCCC2NC(C)(C)CC(C)O2)OC[C@H]2O[C@@H](n3cc(F)c(=O)[nH]c3=O)C[C@@H]2O)cc1 (stereo partly specified) | 141 | 19 | 2.5 | 160 | 60 |
| CC1CC(C)(C)NC(CCOP(=O)(OC[C@H]2O[C@@H](n3ccc(=O)[nH]c3=O)C[C@@H]2O)N(C)CCCl)O1 (stereo partly specified) | – | 6000 | 550 | 40000 | 16500 |
| CC1CC(C)(C)NC(CCOP(=O)(OC[C@H]2O[C@@H](n3ccc(=O)[nH]c3=O)C[C@@H]2O)N(C)CCBr)O1 (stereo partly specified) | 319 | 1300 | 430 | 20000 | 8200 |
| CC1CC(C)(C)NC(CCOP(=O)(OC[C@H]2O[C@@H](n3cc(F)c(=O)[nH]c3=O)C[C@@H]2O)N(C)CCI)O1 (stereo partly specified) | 95 | 6 | 2 | 190 | 75 |
| O=c1[nH]cc(F)c(=O)[nH]1 [FLUOROURACIL] | > 2000 | 220 | 120 | 2200 | 630 |
